What is called clearance is a measure of how efficiently the substance is removed, as volume per time. As usually defined, the solubility is how much of the substance goes into solution per volume. Read a low solubility as a poorly soluble substance. One may read the IC50 as the concentration that gives 50% inhibition. Low readings indicate greater potency, high ones weaker potency.

The nature of series [1]: Clearance in Sprague-Dawley rat at 1 mg/kg, iv after 4 hrs. In kind it is ADME, organism-based. The following applies: in vivo. The procedure, abridged:
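Male Sprague-Dawley rats given 1 mpk IV in PEG400/ethanol (90:10); blood sampled at 5 and 30 min and 1, 2 and 4 h post-dose; clearance from plasma profile.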

The nature of series [2]: Aqueous solubility of the compound. Type of series: physicochemical. The procedure, abridged:
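Aqueous solubility measured at pH 2.3, 6.1, 7.3 and 8.5, in µg/mL.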

Series [3] addresses Human immunodeficiency virus type 1 integrase (Human immunodeficiency virus 1, UniProt Q7ZJM1). Kind of series: Inhibition of HIV1 integrase strand transfer activity.

The structures appear in SMILES notation. Some results are limits rather than exact numbers.

Chain of Human immunodeficiency virus type 1 integrase (Q7ZJM1 whole entry): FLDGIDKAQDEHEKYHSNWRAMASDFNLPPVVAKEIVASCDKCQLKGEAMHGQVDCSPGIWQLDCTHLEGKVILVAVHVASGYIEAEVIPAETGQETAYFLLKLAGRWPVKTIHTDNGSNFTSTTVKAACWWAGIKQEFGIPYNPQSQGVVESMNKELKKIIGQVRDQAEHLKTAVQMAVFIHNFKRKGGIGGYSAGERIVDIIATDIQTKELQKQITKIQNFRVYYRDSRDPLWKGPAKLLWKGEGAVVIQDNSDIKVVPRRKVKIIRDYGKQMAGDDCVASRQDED

In turn, `Cc1cc(CNC(=O)c2nc3n(c(=O)c2O)CCCC32CCCC2)ccc1F` registered a clearance in series [1] of 17 mL/min/kg. In series [2], this compound showed a solubility of no more than 5 µg/mL. In series [3], this compound displayed an IC50 of 2 nM.
The like results for `CS(=O)(=O)c1cc(F)ccc1CNC(=O)c1nc2n(c(=O)c1O)CCCC21CCCC1` were, in that order, 46 mL/min/kg, no more than 5 µg/mL and 4 nM.
In turn, `CC1(C)OCCn2c1nc(C(=O)NCc1ccc(F)cc1Cl)c(O)c2=O` came in with an IC50 in series [3] of 10 nM.
`CC1(C)OCCn2c1nc(C(=O)NCc1ccc(F)cc1N1CCCCS1(=O)=O)c(O)c2=O` yielded a clearance in series [1] of 38 mL/min/kg. In series [3], the midpoint of inhibition, the IC50, lay at 9 nM.
The like results for `CC1(C)OCCn2c1nc(C(=O)NCc1ccc(F)cc1N1CCOCC1)c(O)c2=O` were, in that order, 29 mL/min/kg and 5 nM.
The like results for `CN(C)S(=O)(=O)c1c(CNC(=O)c2nc3n(c(=O)c2O)CCOC3(C)C)ccc(F)c1F` were, in that order, 62 mL/min/kg and 10 nM.
In series [3], `CC1(C)OCCn2c1nc(C(=O)NCc1ccc(F)c(Cl)c1)c(O)c2=O` registered an IC50 of 3 nM.
As to `CC1(C)OCCn2c1nc(C(=O)NCc1ccc(F)cc1S(C)(=O)=O)c(O)c2=O`, the clearance in series [1] is 6.9 mL/min/kg. Moreover, half-maximal inhibition in series [3] (IC50) required 6 nM.

The record behind these values is ChEMBL document CHEMBL4118197, “The discovery and preclinical evaluation of BMS-707035, a potent HIV-1 integrase strand transfer inhibitor” (Bioorg Med Chem Lett, 2018).
